High-throughput results deposited in PubChem by several laboratories.
B2AR ag: human beta-2 adrenergic receptor agonism by FAP | P07550 | hit rate 0.43% among 340,000 | Am2.2-beta2AR cells, FAP receptor internalization, flow cytometry | response, % (no concentration beside the values);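 active = response above a set limit, near 3 SD of response in nonfluorescent compounds, cut at about 42% in these data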
Dynein transport: blocks dynein driven cargo transport along microtubules; 3617.4 mouse cells, GR-EGFP nuclear translocation imaging; test concentration mostly 20 µM; stimulated with dexamethasone, 1 µM; active compounds read low; z-score, hits read low; hit rate 0.47% among 220,000;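 active = plate z-score of nuclear minus cytoplasmic receptor signal below a set negative limit, without overly bright fluorescence or cell loss, cut at about -3.5 in these data, passing the limit was not always enough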;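 note: z-score of nuclear minus cytoplasmic ring GR-EGFP intensity difference per well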
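Schedule: 48 h induction, then 1 h compound, then 30 min agonist, 37 °C. Buffer or medium: tetracycline-free induction medium containing charcoal-stripped FBS. Reagent: 1.0 µM final dexamethasone stimulus. Evaluation: nuclear versus cytoplasmic GR-EGFP signal, averaged per well. Signal: high-content fluorescence imaging after fixation.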
UPR CHOP act: activators of apoptotic arm of unfolded protein response (CHOP); CHO-CHOP luciferase reporter, UPR activation, luminescence; percent of tunicamycin response over DMSO baseline; activation, % at 10 µM; hit rate 0.34% among 330,000; AID 449763;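 active = at 10 µM dose, activation of 40% or more, normalized to positive control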;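 note: 100% = tunicamycin at 10 µg/mL and 0% = DMSO alone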
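System: CHO-CHOP luciferase reporter cell line | Buffer or medium: F12 medium containing 10% fetal bovine serum | Doses: One dose, 10 µM in 0.5% DMSO | Times: 6 h compound exposure at 37 °C after overnight seeding | Signal: Luciferase luminescence | Read-out: % activation vs tunicamycin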
CHOP inhibitor: inhibitors of CHOP induction in ER stress response. hit rate 3.8% among 220,000. AID 2732. inhibition, % at 10 µM. CHO-K1 CHOP-promoter luciferase, tunicamycin-induced, 15-18 h;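 active = compounds that reduced the stress-induced luciferase reporter signal by more than about 70% of percent inhibition, limit read from the data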;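 note: 0% = tunicamycin plus vehicle and 100% = wells without tunicamycin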
p-CIP stab down: lowers stability of the mouse p/CIP coactivator protein; Q05BA5; hit rate 0.01% among 290,000; F442A p/CIP-EGFP cells, EGFP fluorescence, 16 h; decrease of EGFP signal, % at 10 µM;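 active = EGFP signal decrease of at least 30% at 10 µM or well 3 SD below plate mean, unless failing retest; inactive = the rest, including hits failing retest or dose response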
Target sequence (Q05BA5 1-1403): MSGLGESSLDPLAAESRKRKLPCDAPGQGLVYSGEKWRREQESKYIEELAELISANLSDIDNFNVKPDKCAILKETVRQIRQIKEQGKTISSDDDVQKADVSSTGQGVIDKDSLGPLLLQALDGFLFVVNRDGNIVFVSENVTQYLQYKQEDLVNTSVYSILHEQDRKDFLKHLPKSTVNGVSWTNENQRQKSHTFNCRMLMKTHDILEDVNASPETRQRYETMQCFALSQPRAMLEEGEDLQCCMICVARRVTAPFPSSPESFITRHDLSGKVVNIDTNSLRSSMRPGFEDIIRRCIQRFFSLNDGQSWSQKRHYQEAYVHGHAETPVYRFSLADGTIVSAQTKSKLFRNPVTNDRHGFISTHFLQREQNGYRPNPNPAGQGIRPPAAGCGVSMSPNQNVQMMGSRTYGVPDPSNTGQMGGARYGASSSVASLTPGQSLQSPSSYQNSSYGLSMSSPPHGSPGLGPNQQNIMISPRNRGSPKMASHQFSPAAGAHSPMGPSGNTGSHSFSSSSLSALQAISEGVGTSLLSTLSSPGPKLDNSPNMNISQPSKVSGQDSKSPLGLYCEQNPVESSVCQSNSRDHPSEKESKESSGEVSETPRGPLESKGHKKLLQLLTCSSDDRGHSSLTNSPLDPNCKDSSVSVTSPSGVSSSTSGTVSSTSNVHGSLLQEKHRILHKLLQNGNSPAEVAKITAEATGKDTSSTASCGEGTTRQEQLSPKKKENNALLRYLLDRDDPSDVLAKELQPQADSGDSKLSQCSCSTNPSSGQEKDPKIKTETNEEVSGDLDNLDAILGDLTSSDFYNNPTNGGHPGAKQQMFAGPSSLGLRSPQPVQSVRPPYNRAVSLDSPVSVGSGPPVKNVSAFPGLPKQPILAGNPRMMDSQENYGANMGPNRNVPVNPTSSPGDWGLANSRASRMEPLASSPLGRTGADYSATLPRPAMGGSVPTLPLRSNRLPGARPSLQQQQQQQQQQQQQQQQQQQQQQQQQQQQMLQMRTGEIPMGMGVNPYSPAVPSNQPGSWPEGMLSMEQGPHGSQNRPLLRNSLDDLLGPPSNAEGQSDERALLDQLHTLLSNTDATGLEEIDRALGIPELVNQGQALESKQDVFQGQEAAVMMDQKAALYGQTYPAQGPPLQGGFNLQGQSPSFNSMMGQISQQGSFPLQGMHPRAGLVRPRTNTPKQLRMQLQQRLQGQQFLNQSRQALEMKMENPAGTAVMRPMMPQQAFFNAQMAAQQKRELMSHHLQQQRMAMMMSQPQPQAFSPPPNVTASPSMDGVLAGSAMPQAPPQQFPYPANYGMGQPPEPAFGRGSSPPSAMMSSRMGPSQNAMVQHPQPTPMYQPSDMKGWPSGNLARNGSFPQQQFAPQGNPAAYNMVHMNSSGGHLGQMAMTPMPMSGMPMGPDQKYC
UPR XBP1 act: adaptive UPR (XBP1) activation. CHO-XBP1 luciferase reporter, IRE1-XBP1 UPR activation, luminescence; percent of tunicamycin response, DMSO as zero. activation, % at 20 µM. hit rate 0.33% among 330,000;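 active = versus positive control, 20 µM dose yields 30% or more activation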;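 note: 100% = tunicamycin at 10 µg/mL and 0% = DMSO only wells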
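Material: CHO cell line with stable XBP1 luciferase reporter; buffer or medium: F12 medium containing 10% fetal bovine serum; compound: single point, 20 µM final compound, 1% DMSO; incubation: 6 h treatment, 37 °C; measured by: glow luminescence from Steady-Glo reagent; evaluation: activation, % of tunicamycin; control set: tunicamycin high, DMSO low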
UPR XBP1 confirm: adaptive UPR (XBP1) activation, confirmed | shares compounds with UPR XBP1 act | CHO-XBP1 IRE1-XBP1 luciferase reporter, luminescence | activation, % at 20 µM | hit rate 63% among 1,000 | AID 485299;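 active = reporter signal at least 30% of the positive control's activation in two or more of four replicate wells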;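 note: plate controls were DMSO negative control for no effect and tunicamycin 10 µg/mL positive control for full effect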
Active calls of the source: *; · = no result given. This excerpt belongs to a sample that is enriched for hits.

SMILES	B2AR ag	Dynein transport	UPR CHOP act	CHOP inhibitor	p-CIP stab down	UPR XBP1 act	UPR XBP1 confirm
NS(=O)(=O)c1ccc(N/N=C/c2cn(-c3ccccc3)nc2-c2cccs2)c([N+](=O)[O-])c1	38	-0.00051	27	61	-18	57*	62*
O=C(Oc1ccc(F)cc1C(=O)/C=C/c1cccs1)c1cccc([N+](=O)[O-])c1	10	-0.87	8	-36	-4	38*	83*
Cc1ccc(NC(=O)c2c(C)nc3sc(C(=O)NC4CCCC4)c(N)c3c2-c2ccco2)c(C)c1	-24	1.8	26	38	-3	63*	105*
CCC(C)n1c(NC(=O)c2ccccc2)c(C#N)c2nc3ccccc3nc21 (stereo unspecified)	-33	-0.74	-2	·	-12	63*	0
COC(=O)c1ccc(N2CCN(C)CC2)c(NC(=O)c2ccc(-c3ccc(Cl)cc3)o2)c1	-19	·	11	·	1	45*	7
COC(=O)c1ccc(Cl)c(NC(=O)CN(c2ccc(OC)c(OC)c2)S(C)(=O)=O)c1	1	0.41	-1	-24	-10	-4	·
CCc1cc(C(=O)c2ccc(OC)cc2)c(NC(=O)CCC(=O)O)s1	10	-0.34	-1	-22	-8	-2	·
Clc1ccc2c(c1)C(N1CCNCC1)Cc1ccccc1S2 (stereo unspecified)	26	-4.5	5	79*	-11	63*	72*
CCOc1ccc(C(=O)N[C@H](C(=O)Nc2ccc(S(=O)(=O)Nc3nccs3)cc2)C(C)C)cc1	0	·	-1	·	·	-2	·
O=C(Cc1ccccc1)NC1CCSc2ccccc21 (stereo unspecified)	2	·	1	·	-6	-3	·
COc1ccc(-c2csc(NC(=S)NC(=O)/C=C/c3ccco3)n2)cc1Br	35	-0.064	18	30	-21	202*	201*
COc1ccc(CN2C(=O)CS/C2=N/N=C/c2cccs2)cc1	-8	-0.094	0	-6	1	-2	·
O=C(Nc1ccon1)c1ccc(N2CCCCC2)c([N+](=O)[O-])c1	11	0.051	6	-11	0	4	·
CC1CCC(NC(=O)c2cc(Cl)nc3ccccc23)CC1 (stereo unspecified)	2	·	2	·	·	2	·
COc1ccc(-c2sc3cc4c(cc3c2C#CC2(N)CCCCC2)OCO4)cc1	25	·	11	·	·	34*	15
O=C(Nc1ccc2c(c1)OCO2)c1cc(-c2ccc(O)cc2)on1	10	·	5	·	-18	36*	10
CCc1ccc(OCCNc2cc(N3CCNC(C)C3)ccc2[N+](=O)[O-])cc1 (stereo unspecified)	27	·	5	·	·	56*	68*
Cn1cccc1Cc1nnc(SCC(=O)Nc2nc3ccccc3s2)n1CCc1ccccc1	-8	2.3	5	95*	5	30*	13
CCNC(=O)c1ccccc1-c1nc(-c2ccccc2)no1	2	0.96	2	-18	0	0	·
NC(=O)C1CCN(CC(=O)Nc2nccs2)CC1	2	·	1	·	-10	-1	·
CCOC(=O)c1c(-c2ccc(C)o2)csc1NC(=O)COC(=O)c1ccc(NC(N)=O)cc1	15	-0.56	9	49	-6	33*	55*
COc1ccc(C(=O)N2CCN(c3ncnc4c(-c5ccccc5)nsc34)CC2)cc1	-7	0.014	·	41	2	·	·
COc1ccc(C(=O)N2CCc3[nH]nc(-c4ccccc4)c3C2)cc1	-5	·	-1	·	-10	-1	·
Cc1c(C(=O)Nc2nccs2)oc2ccc(Br)cc12	1	·	17	·	·	48*	79*
Cc1ccc(Cl)cc1N1CCN(Cc2nc3c(c(=O)[nH]c(=O)n3C)n2CCc2ccccc2)CC1	6	-0.48	22	25	-6	46*	55*
SMILES	B2AR ag	Dynein transport	UPR CHOP act	CHOP inhibitor	p-CIP stab down	UPR XBP1 act	UPR XBP1 confirm
CC(C)(C)c1cc(-c2nc(N)nc(N)n2)c(O)c(C(C)(C)C)c1	4	·	0	·	·	58*	30*
COc1cc(/C=N/NC(=O)NC23CC4CC(CC(C4)C2)C3)ccc1OCC(N)=O	10	·	2	·	1	38*	11
CC(C(N)=O)N1C(=O)NC2(CCCc3ccccc32)C1=O (stereo unspecified)	0	·	-1	·	-4	-4	·
COc1ccc(C)cc1NCc1cc(=O)oc2cc(-c3ccccc3)c(O)cc12	-1	-0.96	1	93*	7	53*	10
CCOC(=O)c1csc(NC(=O)CSc2nnnn2-c2ccc3c(c2)OCCO3)n1	6	0.91	-2	63	-17	-1	·
COC(=O)c1cc2c(cc1N)OCCO2	0	-0.022	1	-6	-4	1	·
COc1ccc2nc(C)cc(SCC(=O)N/N=C/c3cccc4ccccc34)c2c1	32	-0.1	27	39	4	80*	126*
CC(C)CNc1nnnc2c1sc1nc(N3CCOCC3)c3c(c12)CCCC3	0	-0.47	2	-4	-12	55*	31
COC(=O)C1C(O)=C(C=Nc2cccc3ccccc23)C(=O)CC1(C)C (stereo unspecified)	-3	-0.27	9	52	-6	121*	110*
Cc1cc(NC(=O)c2cc(-c3ccncc3)nc3c(C)cccc23)no1	-9	0.048	8	·	5	153*	184*
COc1ccc2[nH]c3c(c2c1)CCN1C(=O)C(CC(=O)NC/C=C(\C)CCC=C(C)C)C[C@H](C(=O)N(C(C)C)C(C)C)[C@@]31C (stereo partly specified)	-7	·	5	·	·	33*	46*
C/C(=N/Nc1cc(-c2ccccc2)nc(-c2ccccc2)n1)c1ccc(O)cc1	12	0.66	4	75*	-4	68*	57*
CCN(CC)C(=O)Cn1cc(C(=O)C(=O)NCc2cccnc2)c2ccccc21	9	·	-1	·	-8	-3	·
CCCCOc1ccc(C)cc1CN(CCO)CCO	1	-0.22	4	4	-11	-3	·
Brc1ccc2c(c1)C(c1ccc(N3CCOCC3)cc1)=NNC(c1cccs1)=N2	-9	-0.1	3	27	-10	88*	81*
COc1ccc(/C=C/C(=O)NC(=S)NCCc2ccc(OC)c(OC)c2)cc1	16	-0.24	-1	88*	-5	69*	1
CN1C(=O)NC(c2cccc([N+](=O)[O-])c2)C2=C1CCCC2=O (stereo unspecified)	-6	·	-2	·	2	3	·
CC1CCN(c2ccccc2NC(=O)c2ccc(Br)o2)CC1	-3	·	1	·	8	1	·
Cc1ccc(C(=O)N2N=C(c3ccc(Br)cc3)CC2c2ccccc2O)cc1 (stereo unspecified)	2	·	5	·	6	40*	41*
